Laboratory results: ChEMBL document CHEMBL1156107, “Synthesis of new alkylaminooxysterols with potent cell differentiating activities: identification of leads for the treatment of cancer and neurodegenerative diseases” (J Med Chem, 2009)
Activity calls are given as the source filed them. The calls are words filed in the database; no cut-off is given here.

Assays:
A549 = assay: Cytotoxicity against human A549 cells after 72 hrs by trypan blue exclusion assay; format: functional, cell-based; settings: A549, 72 h
In short: (§1)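 Cells were exposed for 72 h to the test agent at increasing concentrations from 10 nM to 20 μM, at 37 °C in humidified 5% CO2. Cells were scraped and resuspended in 0.25% w/v trypan blue in PBS, and dead cells were counted under a light microscope in a Malassez chamber. IC50 is the concentration giving 50% cytotoxicity. Values are mean ± SE of three independent experiments, each run in duplicate.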

P19 [1] = assay: Cytotoxicity against mouse P19 cells after 72 hrs by trypan blue exclusion assay; format: functional, cell-based; settings: P19, 72 h; in short: as §1
SK-N-SH = assay: Cytotoxicity against human SK-N-SH cells after 72 hrs by trypan blue exclusion assay; format: functional, cell-based; in short: as §1
SH-SY5Y = assay: Cytotoxicity against human SH-SY5Y cells after 72 hrs by trypan blue exclusion assay; format: functional, cell-based; in short: as §1
[2] = Cytotoxicity against mouse Neuro2a cells after 72 hrs by trypan blue exclusion assay; format: functional, cell-based; settings: N2a; in short: as §1
[3] = Cytotoxicity against human U87 cells after 72 hrs by trypan blue exclusion assay; format: functional, cell-based, U-87MG ATCC; settings: U-87 MG; in short: as §1
U-937 [4] = assay: Cytotoxicity against human U937 cells after 72 hrs by trypan blue exclusion assay; format: functional, cell-based; settings: U-937, 72 h; in short: as §1
NB-4 = assay: Cytotoxicity against human NB4 cells after 72 hrs by trypan blue exclusion assay; format: functional, cell-based; settings: NB-4, 72 h; in short: as §1
KG-1 = assay: Cytotoxicity against human KG1 cells after 72 hrs by trypan blue exclusion assay; format: functional, cell-based; settings: KG-1, 72 h; in short: as §1
HCT-8 = assay: Cytotoxicity against human HCT8 cells after 72 hrs by trypan blue exclusion assay; format: functional, cell-based; settings: HCT-8, 72 h; in short: as §1
SW-620 = assay: Cytotoxicity against human SW620 cells after 72 hrs by trypan blue exclusion assay; format: functional, cell-based; settings: SW-620, 72 h; in short: as §1
U-937 [5] = assay: Induction of dendrite out growth in IL-4/GMCSF-stimulated human U937 cells assessed as dendrite length at 100 nM after 48 hrs by light microscopy; format: functional
In short: (§2)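 U937 cells at 1.1 × 10⁶ cells/mL were primed with 10 ng/mL PMA for 48 h in RPMI with 10% heat-inactivated serum. Adherent cells were then given 100 ng/mL IL-4 plus 100 ng/mL GM-CSF or 100 nM compound for 48 h. Dendrite length scored by light microscopy, from none to over 100 μm with a contact network.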

U-937 [6] = assay: Cytotoxicity against human U937 cells after 3 days by trypan blue exclusion assay; format: functional, cell-based; settings: Homo sapiens, U-937, 72 h; read-out: IC50
In short: (§3)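 U937 and P19 cells treated with compound. Cell death scored by trypan blue exclusion, with cells scraped, suspended in 0.25% w/v trypan blue in PBS and counted in a Malassez cell. IC50 is the concentration giving 50% cytotoxicity.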

P19 [7] = assay: Induction of dendrite out growth in IL-4/GMCSF-stimulated mouse P19 cells assessed as dendrite length at 100 nM after 48 hrs by light microscopy; format: functional
P19 [8] = assay: Cytotoxicity against mouse P19 cells after 3 days by trypan blue exclusion assay; format: functional, cell-based; settings: Mus musculus, P19, 72 h; read-out: IC50; in short: as §3
U-937 [9] = assay: Cytotoxicity against human U937 cells assessed as modification of cell morphology; format: functional
P19 [10] = assay: Cytotoxicity against mouse P19 cells assessed as modification of cell morphology; format: functional
U-937 [11] = assay: Induction of dendrite outgrowth in IL-4/GMCSF-stimulated human U937 cells assessed as dendrite length after 48 hrs by light microscopy; format: functional; in short: as §2
P19 [12] = assay: Induction of dendrite outgrowth in IL-4/GMCSF-stimulated mouse P19 cells assessed as dendrite length after 48 hrs by light microscopy; format: functional
MCF7 [13] = assay: Cell cycle arrest in human MCF7 cells assessed as accumulation at pre-G1 phase at 1 uM after 48 hrs by FACS analysis; format: functional
In short: (§4)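 Cells plated at 250 000 per 100 mm plate and exposed to solvent vehicle or compound for 48 h. Trypsinized cells fixed in 70% ethanol, treated with 100 μg/mL RNase A for 30 min at 37 °C, then stained with 50 μg/mL propidium iodide in 0.25% Tween-20 for 30 min at 37 °C in the dark. DNA content of 1 × 10⁶ cells read by flow cytometry, giving sub-G1, G0/G1, S and G2/M fractions.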

MCF7 [14] = assay: Cell cycle arrest in human MCF7 cells assessed as accumulation at G1 phase at 1 uM after 48 hrs by FACS analysis; format: functional; in short: as §4
MCF7 [15] = assay: Cell cycle arrest in human MCF7 cells assessed as accumulation at S phase at 1 uM after 48 hrs by FACS analysis; format: functional; in short: as §4
MCF7 [16] = assay: Cell cycle arrest in human MCF7 cells assessed as accumulation at G2/M phase at 1 uM after 48 hrs by FACS analysis; format: functional; in short: as §4
MCF7 [17] = assay: Induction of human MCF7 cell differentiation assessed as lipid accumulation in intracytoplasmic vesicle at 1 uM after 48 hrs by oil red O staining-based light microscopy; format: functional
In short: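 MCF-7 cells on glass coverslips treated with drug, fixed in 3.7% paraformaldehyde for 1 h at room temperature, and stained with oil red O in 60% isopropanol with hematoxylin counterstain. Dye extracted with isopropanol and read at 510 nm, with control subtracted and the value normalized to SYBR green DNA stain.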

MCF7 [18] = assay: Induction of human MCF7 cell differentiation assessed as milk fat accumulation in intracytoplasmic vesicle at 1 uM after 48 hrs by Bligh and Dyer method; format: functional, cell-based
In short: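 MCF-7 cells (5 million) exposed to vehicle or compound for 48 h, washed three times in PBS. Lipids extracted by the Bligh and Dyer method and triglycerides quantified.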

MCF7 [19] = assay: Induction of human MCF7 cell differentiation assessed as stimulation of milk fat globulin expression at 1 uM after 48 hrs by immunocytochemistry; format: functional, cell-based
SK-MEL-28 [20] = assay: Cell cycle arrest in human SK-MEL-28 cells assessed as accumulation at pre-G1 phase at 1 uM after 48 hrs by FACS analysis; format: functional; in short: as §4
SK-MEL-28 [21] = assay: Cell cycle arrest in human SK-MEL-28 cells assessed as accumulation at G1 phase at 1 uM after 48 hrs by FACS analysis; format: functional; in short: as §4
SK-MEL-28 [22] = assay: Cell cycle arrest in human SK-MEL-28 cells assessed as accumulation at S phase at 1 uM after 48 hrs by FACS analysis; format: functional; in short: as §4
SK-MEL-28 [23] = assay: Cell cycle arrest in human SK-MEL-28 cells assessed as accumulation at G2/M phase at 1 uM after 48 hrs by FACS analysis; format: functional; settings: in the assay text read “G0/G1 phase” for “G2/M phase”; in short: as §4
SK-MEL-28 [24] = assay: Induction of melanogenesis in human SK-MEL-28 cells assessed as cellular melanin content at 1 uM after 48 hrs by fluorimetry; format: functional, cell-based; settings: in the assay text read “by spectrophotometry” for “by fluorimetry”
In short: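 SK-Mel-28 cells exposed to compound, washed in PBS and pelleted. Pellets of 2 × 10⁶ cells dissolved in 1 M NaOH for 1 h at 80 °C. Melanin read spectrophotometrically at 405 nm.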

MCF7 [25] = assay: Cytotoxicity against human MCF7 cells after 72 hrs by trypan blue exclusion assay; format: functional, cell-based; settings: MCF7, 72 h; in short: as §1
[26] = Cytotoxicity against mouse TSA cells after 72 hrs by trypan blue exclusion assay; format: functional, cell-based; settings: TS/A; in short: as §1
SK-MEL-28 [27] = assay: Cytotoxicity against human SK-MEL-28 cells after 72 hrs by trypan blue exclusion assay; format: functional, cell-based; settings: SK-MEL-28, 72 h; in short: as §1
B16-F10 = assay: Cytotoxicity against mouse B16F10 cells after 72 hrs by trypan blue exclusion assay; format: functional, cell-based; settings: B16-F10, 72 h; in short: as §1
SK-MEL-28 [28] = assay: Induction of melanogenesis in human SK-MEL-28 cells assessed as cellular melanin content at 1 uM after 48 hrs by spectrophotometry
SK-MEL-28 [29] = assay: Effect on human SK-MEL-28 cell morphology assessed as appearance of type 4 melanosomes at 1 uM after 48 hrs by transmission electron microscopy
SK-MEL-28 [30] = assay: Effect on human SK-MEL-28 cell morphology assessed as change from fibroblastic to melanocytic morphology at 1 uM after 48 hrs by light microscopy

## CC(C)CCC[C@@H](C)[C@H]1CC[C@H]2[C@@H]3C[C@@H](NCCc4cnc[nH]4)[C@@]4(O)C[C@@H](O)CC[C@]4(C)[C@H]3CC[C@]12C [DENDROGENIN A]
A549
  IC50: 2.56 µM
P19 [1]
  IC50: 1.8 µM
SK-N-SH
  IC50: 2.24 µM
SH-SY5Y
  IC50: 1.35 µM
[2]
  IC50: 2.32 µM
[3]
  IC50: 0.74 µM
U-937 [4]
  IC50: 0.79 µM
NB-4
  IC50: 1.32 µM
KG-1
  IC50: 5.53 µM
HCT-8
  IC50: 0.89 µM
SW-620
  IC50: 0.42 µM
U-937 [5]
  Activity: 50 um
U-937 [6]
  IC50: 0.8 µM
P19 [7]
  Activity: 50 um
P19 [8]
  IC50: 2.4 µM
U-937 [9]
  Activity: 40%
P19 [10]
  Activity: 65%
U-937 [11]
  Activity: > 200 um
P19 [12]
  Activity: > 200 um
MCF7 [13]
  Activity: 3%
MCF7 [14]
  Activity: 75%
MCF7 [15]
  Activity: 11%
MCF7 [16]
  Activity: 11%
MCF7 [17]
  Activity: Active
MCF7 [18]
  Activity: Active
MCF7 [19]
  Activity: Active
SK-MEL-28 [20]
  Activity: 1%
SK-MEL-28 [21]
  Activity: 82%
SK-MEL-28 [22]
  Activity: 7%
SK-MEL-28 [23]
  Activity: 10%
SK-MEL-28 [24]
  Activity: Active
MCF7 [25]
  IC50: 2.31 µM
[26]
  IC50: 1.28 µM
SK-MEL-28 [27]
  IC50: 2.12 µM
B16-F10
  IC50: 0.68 µM
SK-MEL-28 [28]
  Activity: Active
SK-MEL-28 [29]
  Activity: Active
SK-MEL-28 [30]
  Activity: Active
